Assay results gathered from unrelated publications.
Lines come from different studies, so protocols differ.
Sample: plasma

With CC(C)n1cc(C#N)c2cc(-n3cc(C(=O)O)cn3)ccc21 the Tmax was 4.01 h (human; oral, 200 mg, single dose, fasted, healthy volunteers).
The Tmax of OC[C@H]1O[C@@H](c2cc(Cc3ccc(C4CC4)cc3)c(Cl)c3c2CCO3)[C@H](O)[C@@H](O)[C@@H]1O is reported as 1.25 h (human; oral, 0.3 mg, single dose, fasted, healthy volunteers).
With N#Cc1cccc(-c2ccc3ncc(-c4cc(F)cc(F)c4)c(N4CCC(N)CC4)c3c2)c1O the Tmax was 1.5 h (male human; oral, 20 mg, single dose).
With O=C(COc1ccc(Cl)cc1)NC12CC(c3nnc([C@H]4C[C@@H](OC(F)(F)F)C4)o3)(C1)C2 the Tmax was 8.02 h (human; oral, 45 mg, single dose, fasted, healthy volunteers).
Cc1cn([C@H]2C[C@H](N=[N+]=[N-])[C@@H](CO)O2)c(=O)[nH]c1=O gave a Tmax of 0.62 h (human; oral, 600 mg, single dose, healthy volunteers).
CC(=O)N(C)[C@H]1CCN(C(=O)c2cnc3c(c2)C[C@](C)(c2ccc(F)cc2)N3)C1 has a Tmax of 1.14 h (male human; oral, 15 mg, multiple doses, once daily, steady state).
For COc1ccc2c(c1)CN(C(=O)CCN1CCC(Cc3ccccc3)CC1)CC[S@@+]2[O-], the Tmax was 0 h (male human; intravenous, 0.05 mg/kg, healthy volunteers).
COc1ccc(F)cc1C(=O)NCc1ccc(-c2nn([C@@H](C)C(F)(F)F)c(N)c2C(N)=O)cc1 has a Tmax of 5 h (male human; oral, 200 mg, single dose).
C[C@@H](Oc1ccc(S(C)(=O)=O)cc1C(=O)N1C[C@@H]2C[C@]2(c2cc(C(F)(F)F)on2)C1)C(F)(F)F gave a Tmax of 2.5 h (human; oral, 10 mg, single dose, fed).
